Screening data as filed in PubChem.
Shown are actives, neighbours in structure and some others; about 1.8% of the full set was active somewhere.
Jurkat NFkB inh: lowers PMA/ionomycin-induced NF-kB signal in Jurkat cells. inhibition, % at 4 µM. AID 435003. PMA/ionomycin-induced NF-kB luciferase reporter, luminescence. 0.53% of 330,000 active; in the data active = inhibition above about 50%
697 NFkB inh: inhibitors of the PMA/ionomycin-induced NF-kB reporter in 697 B cells. 0.33% of 330,000 active. inhibition, % at 4 µM. 697 B-cell NF-kB luciferase reporter, 16 h; in the data active = inhibition above about 35%
iPSC survival up: increases survival of single human iPS cells. hiPSC single-cell survival, ATPlite luminescence; 100% = ROCK inhibitor wells, 0% = DMSO. survival enhancement, % at 20 µM. 0.044% of 360,000 active; in the data active = survival enhancement above about 18%;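 also: cells exposed to compounds for 16 hours before the ATP read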
H9c2 TAG inh: reduces triacylglycerol accumulation in H9c2 cells. 0.66% of 230,000 active. inhibition, % at 12.5 µM. Nile Red lipid (TAG) fluorescence; cells loaded with 200 µM oleic acid;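 active = pattern-corrected inhibition of lipid staining of at least 50% with the nuclear-stain viability signal not falling by more than 50%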;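 also: 0% = DMSO wells and 100% = triacsin C control wells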
Lipid droplet: modulators of hepatic lipid droplet formation; 0.4% of 240,000 active; AID 1656; inhibition, % at 6.5 µM; AML12 mouse hepatocytes, oleate lipid droplets, BODIPY imaging;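 active = lipid droplet intensity inhibited by at least 50%, with more than 500 cells counted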
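Material – mouse AML12 hepatocyte cell line, fixed after treatment · Compound dosing – one dose, 6.5 µM compound · Times – compound with oleate, overnight · Measured by – Image-based BODIPY and DAPI two-channel analysis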
Gli-Sufu block: antagonists of Gli-Sufu signaling | Sufu-KO-LIGHT fibroblasts, Gli luciferase reporter luminescence | AID 588413 | inhibition, % at 5 µM | 0.74% of 340,000 active;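 active = inhibition above about 55%, limit read from the data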;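 also: 0% = DMSO-treated cells and 100% = wells with medium but no cells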
697 NFkB conf: lowers PMA/ionomycin-induced NF-kB signal in 697 B cells | shares compounds with 697 NFkB inh | 697 B-cell NF-kB luciferase, 16 h | inhibition, % at 4 µM | 35% of 2,000 active | AID 449746; in the data active = inhibition mostly above about 28%, no sharp cut-off; inactive = mostly below about 22%
Gli antag conf: confirmation of Gli-SUFU pathway antagonists. inhibition, % at 5 µM. AID 602428. shares compounds with Gli-Sufu block. 40% of 2,500 active. Sufu-KO-LIGHT cells, Gli luciferase reporter, luminescence;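 active = mean inhibition at 5 µM reaching about 45%, limit read from the data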;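 also: plate controls were DMSO-treated cells for no effect and wells lacking cells for full effect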
SufuKO cytotox: cytotoxic in Gli-SUFU antagonist counter-screen; shares compounds with Gli-Sufu block; Sufu-KO-LIGHT cells cytotoxicity, ATP luminescence; cytotoxicity, % at 5 µM; 32% of 2,500 active;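 active = mean cytotoxicity at 5 µM above about 25%, limit read from the data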;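 also: cells exposed to compound overnight for roughly 16 to 18 hours; plate controls were DMSO wells with cells for no effect and medium without cells for full effect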
Wnt3a cs: counter-screen for Gli-SUFU antagonists: Wnt3a reporter inhibition; shares compounds with Gli-Sufu block; Wnt-LIGHT cells, Wnt3a-driven luciferase reporter, luminescence; inhibition, % at 6.25 µM; 20% of 2,500 active; AID 651995;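 active = mean inhibition above about 25%, limit read from the data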
TAG conf: confirmation of triacylglycerol accumulation inhibitors; inhibition, % at 12.5 µM; AID 651629; 71% of 990 active; H9c2 lipid accumulation, Nile Red fluorescence; cells loaded with 200 µM oleic acid; shares compounds with H9c2 TAG inh;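 active = mean inhibition across replicates of 40% or more; inactive = mean inhibition below 40%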;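 also: plate controls were DMSO only wells for no effect and Triacsin C treated wells for full effect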
The depositor's hits bear a star; ? = inconclusive; . = no result given; ! = not active in a repeat.

SMILES | Jurkat NFkB inh | 697 NFkB inh | iPSC survival up | H9c2 TAG inh | Lipid droplet | Gli-Sufu block | Gli antag conf | SufuKO cytotox | Wnt3a cs | others
COc1ccc(S(=O)(=O)N(C)C)cc1NC(=O)CCNC(=O)c1ccccc1OC | -20 | -5 | 0 | . | -9 | 4 | . | . | .
O=C(Cc1cc(=O)[nH]c(=O)[nH]1)NCc1ccccc1 | 7 | 6 | 5 | -1 | 0 | 15 | . | . | .
COc1cc(CC(=O)OCC(=O)NCC(C)C)cc(OC)c1OC | -5 | 0 | 2 | 2 | -7 | -14 | . | . | .
Cn1c(-c2ccc(F)cc2)cc2onc(-c3c(F)cccc3Cl)c2c1=O | -9 | -165 | . | . | . | -154 | . | . | .
CCOc1ccccc1C1NC(=O)c2ccccc2O1 (stereo not drawn) | -1 | 4 | 0 | -5 | 2 | 18 | . | . | .
Cc1ccc2c(c1)c(C)cc[n+]2Cc1ccccc1 | 28 | -23 | -2 | . | 6 | 58* | 60* | 30* | 13
COc1ccc(/C=N/N(C)C2=NS(=O)(=O)c3ccccc32)cc1 | 25 | 6 | 0 | . | . | 7 | . | . | .
COC(=O)Cc1ccc(NC(=O)c2ccccc2Cl)cc1 | -1 | 34 | -4 | 8 | -2 | -9 | . | . | .
COc1ccccc1OC(C)C(=O)Nc1ccccc1C(=O)NCc1cccnc1 (stereo not drawn) | -4 | 5 | 0 | . | -3 | 56* | 20 | 11 | -29
CC(C)OC(=O)/C(=C\c1ccc2c(c1)c1ccccc1n2C)NC(=O)c1ccccc1 | -55 | -61 | -1 | . | . | -2 | . | . | .
COc1ccc(-n2c(-c3ccc(Cl)cc3)c[n+]3c2CCc2ccccc2-3)cc1 | 21 | 56* | -3 | -24 | -45 | 85* | 86* | 28* | 13 | 697 NFkB conf=92*
COc1ccccc1C(=O)NCCC(=O)OCC(=O)Nc1ccc(S(N)(=O)=O)cc1 | 4 | 16 | 1 | 5 | . | 3 | . | . | .
Cc1cc(C#N)c(C)c(SCc2[nH]nc3c2C(c2ccccc2)C(C#N)=C(N)O3)n1 (stereo not drawn) | -5 | 3 | 0 | . | -2 | 58* | 25 | 16 | 0
C=C(C)CSc1nc2sc3c(c2c(=O)n1C1CCCCC1)CCN(C)C3 | -2 | -36 | 0 | 0 | -5 | 58* | 47* | 25* | -7
Cc1ccc(Nc2nc(N/N=C\c3ccc4c(c3)OCO4)nc(N3CCOCC3)n2)cc1 | -28 | 56* | 0 | 136 | 2 | 56* | 50* | 35* | -75 | 697 NFkB conf=42*
C=CCNC(=O)c1c[nH]c2ccc(S(=O)(=O)N(C)c3ccc(OCC)cc3)cc2c1=O | -4 | 4 | 0 | . | 1 | 5 | . | . | .
Cc1cccc2cc(-c3ccccc3)c(-c3ccccc3)c[n+]12 | . | . | -2 | . | -48 | 62* | 52* | 29* | -34
COCCCn1cc(C(=O)c2cc(OC)ccc2OCC(=O)N2CCCCC2C)cc(C#N)c1=O (stereo not drawn) | -9 | -2 | 2 | . | 0 | 1 | . | . | .
N#Cc1c(/N=C/c2cccs2)sc2c1CCCCC2 | -135 | -426 | -4 | -11 | 4 | -26 | . | . | . | 697 NFkB conf=-209
COc1ccc(CCn2c(S)nc3ccccc3c2=O)cc1 | -4 | -8 | 1 | . | . | 6 | . | . | .
O=C(c1cnn2c(C(F)(F)F)cc(-c3ccccc3)nc12)N1CCCc2ccccc21 | -12 | -18 | 0 | . | 0 | 3 | . | . | .
Cc1ccnc(NC(=O)CCC(=O)N(CC(=O)NCc2ccc(F)cc2)Cc2ccco2)c1 | -21 | -10 | 0 | . | -7 | 63* | 15 | 8 | -6
CN1/C(=C\C(=S)NC(=O)c2ccc([N+](=O)[O-])cc2)C(C)(C)c2ccccc21 | 9 | -7 | -3 | -2 | 12 | 62* | 17 | 20 | 26*
CCOC(=O)c1sc(NS(=O)(=O)c2ccccc2Cl)nc1C | 9 | 7 | 0 | . | -1 | 3 | . | . | .
CCOC(=O)N1CCN(C(=O)C2CCN(S(=O)(=O)N3CCC4(CC3)OCCO4)CC2)CC1 | 2 | 1 | 0 | . | 7 | -16 | . | . | .
SMILES | Jurkat NFkB inh | 697 NFkB inh | iPSC survival up | H9c2 TAG inh | Lipid droplet | Gli-Sufu block | Gli antag conf | SufuKO cytotox | Wnt3a cs | others
O=C(Cc1n[nH]c(=O)c2ccccc12)OCC(=O)c1ccc(F)cc1 | -3 | 21 | 0 | -10 | . | -7 | . | . | .
COc1ccc(/C=N/OCC(=O)NC(c2ccccc2)c2ccccc2)cc1OC | 44 | 68* | 0 | -7 | 2 | 54 | 53* | 31* | 35* | 697 NFkB conf=38*
O=C(COc1ccc(Br)cc1Br)NC1CCCC1 | -16 | -139 | 2 | 8 | 5 | -48 | . | . | .
CCOc1ncccc1C(=O)N1CCN(c2cc(Cl)ccc2C)CC1 | 46 | -1 | 0 | . | ? | 51 | 38 | 54* | -55
O=C(CN1CCN(Cc2ccccc2)CC1)Nc1ccc(Br)cc1 | -14 | 8 | -1 | . | 1 | 3 | . | . | .
CCN(CC)S(=O)(=O)c1ccc(N2CCOCC2)c(NC(=O)c2[nH]c(C)c(C(C)=O)c2C)c1 | -2 | 48* | 0 | 69* | . | 32 | . | . | . | 697 NFkB conf=46*;TAG conf=75*
C[C@@H]1COC(=O)[C@H](NC(=O)OCC2c3ccccc3-c3ccccc32)C/C=C\C[C@@H](CC(=O)N(CCO)Cc2ccccc2)C(=O)N1 | 5 | 8 | 2 | -31 | . | 55* | 48* | 30* | -14
O=C(Nc1ccc(O)cc1)c1c(O)c2c([nH]c1=O)CCCC2 | -95 | -469 | -4 | . | 6 | -58 | . | . | . | 697 NFkB conf=-261
Cc1csc(=Nc2cccnc2)n1Cc1ccco1 | 8 | 1 | 2 | 16 | 9 | 55* | 4 | 0 | -22
O=C(NNc1nc(=O)c2cccnc2s1)c1ccccc1O | -11 | -22 | 1 | . | 0 | 85* | 25 | 27* | -21
CCOC(=O)c1ccc(NC(=O)CSc2nnc(CNC(=O)c3ccccc3F)o2)cc1 | 13 | 2 | 1 | 0 | -18 | 96* | 17 | -9 | 11
O=S(=O)(NCc1ccncc1)c1ccc(Br)s1 | 42 | 51* | 0 | -40 | -4 | 70* | 64* | 44* | 46* | 697 NFkB conf=45*
CC[C@H](C)[C@@H](C(=O)NCCCCCCCCCCC(=O)N1CCN(C(=O)OC(C)(C)C)CC1)n1cc(CCCCCNC(=O)OC(C)(C)C)nn1 | 43 | -55 | -3 | 0 | . | 57* | 68* | 15 | 37*
c1ccc(-c2cn3c4c(sc3n2)CCCC4)cc1 | -8 | -336 | -3 | 5 | 8 | -95 | . | . | . | 697 NFkB conf=-383
